# Screening results deposited in PubChem BioAssay by several laboratories.
# Rows were chosen to be rich in hits. Some 1.9% of all compounds tested hit in one or more screens of this group.
# RanGTP-Imp inh: inhibitors of RanGTP-importin-beta interaction, primary screen, biochemical, FRET, CFP-Ran, YFP-importin-beta, homogeneous | Ran GTPase (GTP-bound) - importin-beta complex | cell-free CFP-Ran/YFP-importin-beta FRET ratio | inhibition, % (concentration not given with the values) | 1.1% of 300,000 active | AID 2216, 2009;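 active means more than half of the replicate wells show a fall in the fluorescence ratio signal beyond about 16%, limit read from the data, passing the limit was not always enough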;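 further: 0% = DMSO wells and 100% = Ran loaded with GDP instead of GTP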
# Runt-CBFb FRET: inhibitors of RUNX1 Runt–CBFb binding, primary screen, biochemical, FRET, Cerulean-Runt, Venus-CBFb, uHTS. Runt-related transcription factor 1 (Homo sapiens) + Core-binding factor subunit beta …. Cerulean-Runt/Venus-CBFb FRET ratio 530/480, 1 h. inhibition, % at 20 µM. 0.46% of 220,000 active. AID 1496, 2009;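 active means inhibition over about 50% at 20 µM in the single-dose screen, limit read from the data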;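 further: 0% = DMSO wells and 100% = excess unlabeled CBFb competitor control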
#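 test system = Cerulean-tagged RUNX1 Runt domain (FRET donor) fusion protein | reagent = Venus-CBFb binding partner, 100 nM | incubation = protein complex preformed 1 h, compound exposure 1 h, room temperature, dark | detection = FRET fluorescence | read-out basis = loss of energy transfer signal | controls = 5 µM unlabeled CBFb as full-inhibition high control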
# Runt-SMMHC FRET: inhibitors of RUNX1 Runt–CBFb-SMMHC binding, primary screen, biochemical, FRET, Cerulean-Runt, Venus-CBFb-SMMHC, uHTS. Runt-related transcription factor 1 (Homo sapiens) + Core-binding factor subunit beta …. Cerulean-Runt/Venus-CBFb-SMMHC FRET ratio 530/480, 1 h. inhibition, % at 20 µM. 0.74% of 220,000 active. AID 1434, 2008;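 active means mean inhibition across duplicate retests at 20 µM reaching about 50%, limit read from the data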;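 further: 0% = DMSO wells and 100% = wells with excess untagged CBFb-SMMHC; inhibitors lower the FRET ratio by blocking Runt binding to CBFb-SMMHC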
# Hck-Nef inh: inhibitors of Nef-activated human Hck kinase, primary screen, biochemical, Z-Lyte FRET, 384-well, Hck-YEEI. 0.68% of 220,000 active. inhibition, % at 20 µM. Recombinant Hck-YEEI plus Nef, Z-Lyte FRET kinase assay. Tyrosine-protein kinase HCK (Homo sapiens), P08631. AID 463187, 2010;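 active means Hck-Nef kinase inhibition above about 50%, limit read from the data; inactive means inhibition below that limit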;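 further: 0% = DMSO with Hck plus Nef and 100% = Hck alone without Nef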
# Target sequence (P08631 whole entry, looked up): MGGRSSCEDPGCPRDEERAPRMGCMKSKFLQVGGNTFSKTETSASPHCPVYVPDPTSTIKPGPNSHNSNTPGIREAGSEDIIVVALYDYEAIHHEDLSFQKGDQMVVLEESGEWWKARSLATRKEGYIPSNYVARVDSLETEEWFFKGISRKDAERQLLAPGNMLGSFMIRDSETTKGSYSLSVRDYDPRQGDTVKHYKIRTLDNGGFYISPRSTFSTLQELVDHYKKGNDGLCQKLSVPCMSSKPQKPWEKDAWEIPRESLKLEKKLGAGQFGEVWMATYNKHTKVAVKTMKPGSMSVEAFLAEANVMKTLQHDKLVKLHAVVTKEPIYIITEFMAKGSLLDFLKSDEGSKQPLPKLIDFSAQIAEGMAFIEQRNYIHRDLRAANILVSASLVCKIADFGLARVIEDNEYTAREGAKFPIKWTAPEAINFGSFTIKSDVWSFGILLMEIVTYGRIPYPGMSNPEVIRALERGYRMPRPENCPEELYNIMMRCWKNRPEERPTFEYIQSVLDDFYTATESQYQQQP
# YIC FRET counter: YIC intramolecular FRET probe signal interference, dose response, counter-screen for RanGTP-importin-beta inhibitor project, biochemical, fluorescence FRET | IC50, µM | AID 435026, 2010 | 40% of 1,000 active | Purified YIC probe, intramolecular FRET ratio YFP/CFP | shares compounds with RanGTP-Imp inh;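 active means fitted half-maximal inhibitory concentration no more than tenfold above the top dose tested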
# Starred values were filed as active, the others as inactive; ? = inconclusive; . = not tested or not shown.
SMILES,RanGTP-Imp inh,Runt-CBFb FRET,Runt-SMMHC FRET,Hck-Nef inh,YIC FRET counter
O=C1NC(c2cccc([N+](=O)[O-])c2)Oc2ccccc21 (stereo unspecified),22*,2,1,-1,>50
CCOc1ccc(C(=O)c2cc3ccc(O)cc3oc2=O)cc1,53*,86*,90*,32,8*
Cc1ccc(C2=CC(c3ccccc3)n3ncnc3N2)c(C)c1 (stereo unspecified),19*,.,.,.,>50
CCCCc1cc(=O)oc2c(CN3CCCC3)c(O)c(Cl)cc12,26*,96*,135*,153*,28*
COc1ccc([N+](=O)[O-])cc1NC(=O)C1CCCCC1C(=O)O (stereo unspecified),8,0,-5,2,.
CC(C)c1ccc(CN2CCC(Oc3ccc(C(=O)N4CCCC4)cc3)CC2)cc1,21*,.,.,.,>50
CC(=O)Cc1nsc(NC(=O)c2ccc(-c3cccc(C(F)(F)F)c3)o2)n1,22*,3,0,0,>50
Cc1ccc(-n2c(N)c(C(=O)Nc3c(C)n(C)n(-c4ccccc4)c3=O)c3nc4ccccc4nc32)cc1,-11,1,-19,5,.
CCSc1nnc(NS(=O)(=O)c2ccc(C)cc2)s1,3,-1,-3,3,.
O=C1CCCN1CCCN1CC(C(=O)N(CCO)Cc2ccccc2)CCC1=O (stereo unspecified),-1,.,.,.,.
Cc1nc2ccc(NC(=O)c3nn(CC(C)C)c(=O)c4ccccc34)cc2s1,20*,-2,-4,0,>50
COc1cc(/C(O)=C(\C#N)c2nc3ccccc3[nH]2)cc(OC)c1OC,40*,.,.,.,7.4*
CCOC(=O)C1CCCN(S(=O)(=O)c2cc3c4c(c2)CCC(=O)N4CCC3)C1 (stereo unspecified),-4,.,.,.,.
COCc1ccc(CN2CCCC(CO)(Cc3ccccc3C)C2)o1 (stereo unspecified),23*,-1,0,20,>50
Cc1ccc(C)c2nc(N3CCCC3)c(C#N)cc12,51*,67*,94*,6,1.2*
CC1CCCCN1Cc1c(O)ccc2c(=O)c(-c3nc4ccccc4s3)coc12 (stereo unspecified),38*,10,25,43,<0.38*
Cc1cccc2cc(C#N)c(NCCCn3ccnc3)nc12,35*,33,86*,25,20*
CCOC(=O)/C=C1\SCC(=O)N1CC(=O)Nc1cccc(F)c1,5,-2,0,4,.
Cc1cc(=O)oc(C)c1C(=O)NNC(=O)C1(C)CC1Br (stereo unspecified),-3,0,3,8,.
COc1ccc(C(=O)/C=C/Nc2cccc(C)n2)cc1OC,20*,7,36,17,26*
Cc1cc(C(=O)O)ccc1-c1ccc(/C=C2\NC(=O)N(Cc3ccccc3Cl)C2=O)o1,22*,24,68*,37,0.91*
NS(=O)(=O)c1ccc(CCNC(=O)C(=O)c2c[nH]c3ccccc23)cc1,17*,-2,1,3,>50
O=C1CCCN2N=C(SCC(=O)N3N=C(c4ccc(Br)cc4)CC3c3ccc(F)cc3)SC2=N1 (stereo unspecified),20*,0,-2,21,>50
CC(C)C(=O)NCCc1nc(-c2ccc(Cl)cc2)no1,0,.,.,.,.
Cc1ccc(-c2oc3ccccc3c(=O)c2O)cc1,22*,16,1,-6,17*
SMILES,RanGTP-Imp inh,Runt-CBFb FRET,Runt-SMMHC FRET,Hck-Nef inh,YIC FRET counter
Cn1c(C(=O)NC2CCCCC2)cc2c(=O)n3ccccc3nc21,3,.,.,.,.
COC(=O)c1ccc(C(=O)OC)c(NC(=S)N2CC(C)CC(C)C2)c1 (stereo unspecified),?,14,29,8,.
COc1cccc(N2CCN(C(=O)c3cccn4c(=O)c5c(C)c(C)sc5nc34)CC2)c1,-1,.,-24,-11,.
Fc1ccccc1N1CC(c2ccccc2)C(c2cccs2)=N1 (stereo unspecified),20*,28,62*,39,14*
CCCCCCOc1ccc(N2C(=O)CC(SC(=NCC)NCC)C2=O)cc1 (stereo unspecified),0,0,-2,26,.
Oc1c(C=Nc2ccccc2)sc(=S)n1Cc1ccccc1,39*,12,46,16,44*
Cc1cnc(C(=O)Nc2ccc(S(=O)(=O)N(C(C)C)C(C)C)cc2)cn1,20*,.,.,.,>50
COc1ccc(-c2nc(/C=C3\C(C)=Nc4ccccc43)c(O)o2)cc1,28*,-11,-19,-21,>50
COc1cc(NC(=O)C2CC2)c(OC)cc1NC(=O)c1ccco1,19*,.,.,.,>50
CCNc1nnc(CSc2nc3ccccc3s2)s1,18*,0,3,10,>50
COC(=O)c1cc(C(=O)c2cc(Cl)ccc2O)coc1=N,-3,6,10,-6,.
CCN(CC)S(=O)(=O)c1cc(C(=O)Nc2ccccc2[N+](=O)[O-])ccc1Cl,25*,-2,0,-2,>50
O=C1NC(=Nc2ccccc2)S/C1=C\C=C\c1ccco1,-3,7,-17,7,.
CCOC(=O)c1sc(NC(=O)CSc2nc(C)cc(C)n2)c(C#N)c1C,21*,-4,1,1,>50
COc1ccc(O[C@H]2C=C[C@@H](c3ccccc3)O[C@@H]2CO/N=C(\C)CCC(=O)OC[C@H]2O[C@H](c3ccccc3)C=C[C@@H]2Oc2ccc(OC)cc2)cc1,7,1,-4,-2,.
Cc1cc(O)c(CN(C)C)c2c1C(=O)/C(=C/c1ccco1)O2,-46,.,.,.,.
CC(/C=N/NC(=O)Cc1cccs1)=C\c1ccco1,-5,0,-6,0,.
COC(=O)c1ccc2c(=O)n(CCN3CCOCC3)c(SCC(=O)C(C)(C)C)nc2c1,19*,0,-3,0,>50
Cc1ccc(OCc2cc(C(=O)NC3CCc4ccccc43)no2)cn1 (stereo unspecified),-1,.,.,.,.
COC(=O)C1=C(N)Oc2cc(C)n(CC3CCCO3)c(=O)c2C1c1ccccc1 (stereo unspecified),9,-2,5,0,.
COc1ccccc1NNC(=O)c1cccnc1Oc1ccccc1,-5,-1,1,0,.
COc1cc(/C=C(\C#N)c2nc3ccccc3[nH]2)ccc1OC(=O)c1ccco1,9,-20,1,5,.
Cc1nn(-c2ccccc2)c2sc(C(=O)NC3CCCCC3)cc12,28*,2,-2,-1,>50
C=CCOC(=O)C1=C(C)Nc2nnnn2C1c1cccs1 (stereo unspecified),6,0,0,2,.
O=C(N/N=C/c1sc2ccccc2c1O)c1cccc2ccccc12,7,-7,-19,2,.
